From ChEMBL document CHEMBL2406916, “7-Hydroxy-(E)-3-phenylmethylene-chroman-4-one analogues as efflux pump inhibitors against Mycobacterium smegmatis mc² 155” (2013)
≈ marks a conversion by molar mass, not a printed value. Calls of active or inactive are those of the source. The rule behind the calls is not given here.

How the values were obtained:
[1] = system: Mycolicibacterium smegmatis MC2 155; assay: Inhibition of multidrug resistance efflux pump in Mycobacterium smegmatis MC2 155 ATCC 700084 assessed as reduction in EtBr MIC at 16 mg/L by MTT assay relative to control
[2] = system: Mycolicibacterium smegmatis; assay: Antimicrobial activity against Mycobacterium smegmatis MC2 155 ATCC 700084 at 16 mg/L after 72 hrs by MTT assay in presence of EtBr; format: functional
[3] = system: Mycolicibacterium smegmatis MC2 155; assay: Inhibition of multidrug resistance efflux pump in Mycobacterium smegmatis MC2 155 ATCC 700084 assessed as EtBr accumulation at 12.5 mg/L measured every 3 mins interval for 45 mins by fluorometric method
Summary of the method: (§1)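 Cells are grown in 7H9/OADC at 37 °C to OD600 0.8, then pelleted and exposed to EtBr with test compound. Verapamil, reserpine, CCCP and DMSO serve as controls. EtBr fluorescence (excitation 530 nm, emission 600 nm) is read every 3 min for 45 min in a microplate spectrofluorimeter. Test concentrations are fractions (1/2, 1/4, 1/8) of each compound's MIC.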

[4] = system: Mycolicibacterium smegmatis; assay: Antimicrobial activity against Mycobacterium smegmatis MC2 155 ATCC 700084 after 72 hrs by MTT assay; format: functional; settings: MC2 155 ATCC 700084, 72 h
[5] = system: Mycolicibacterium smegmatis MC2 155; assay: Inhibition of multidrug resistance efflux pump in Mycobacterium smegmatis MC2 155 ATCC 700084 assessed as EtBr accumulation at half concentration of MIC measured every 3 mins interval for 45 mins by fluorometric method; summary of the method: as §1
[6] = system: Mycolicibacterium smegmatis MC2 155; assay: Inhibition of multidrug resistance efflux pump in Mycobacterium smegmatis MC2 155 ATCC 700084 assessed as reduction in EtBr MIC at 125 mg/L by MTT assay relative to control
[7] = system: Mycolicibacterium smegmatis; assay: Antimicrobial activity against Mycobacterium smegmatis MC2 155 ATCC 700084 at 125 mg/L after 72 hrs by MTT assay in presence of EtBr; format: functional
[8] = system: Mycolicibacterium smegmatis; assay: Antimicrobial activity against Mycobacterium smegmatis MC2 155 ATCC 700084 at 31.2 mg/L after 72 hrs by MTT assay in presence of EtBr; format: functional
[9] = system: Mycolicibacterium smegmatis MC2 155; assay: Inhibition of multidrug resistance efflux pump in Mycobacterium smegmatis MC2 155 ATCC 700084 assessed as reduction in EtBr MIC at 62.5 mg/L by MTT assay relative to control
[10] = system: Mycolicibacterium smegmatis; assay: Antimicrobial activity against Mycobacterium smegmatis MC2 155 ATCC 700084 at 62.5 mg/L after 72 hrs by MTT assay in presence of EtBr; format: functional
[11] = system: Mycolicibacterium smegmatis MC2 155; assay: Inhibition of multidrug resistance efflux pump in Mycobacterium smegmatis MC2 155 ATCC 700084 assessed as reduction in EtBr MIC at 31.2 mg/L by MTT assay relative to control
[12] = system: Mycolicibacterium smegmatis MC2 155; assay: Inhibition of multidrug resistance efflux pump in Mycobacterium smegmatis MC2 155 ATCC 700084 assessed as reduction in EtBr MIC at 250 mg/L by MTT assay relative to control
[13] = system: Mycolicibacterium smegmatis MC2 155; assay: Inhibition of multidrug resistance efflux pump in Mycobacterium smegmatis MC2 155 ATCC 700084 assessed as EtBr accumulation at 31.5 mg/L measured every 3 mins interval for 45 mins by fluorometric method; summary of the method: as §1
[14] = system: Mycolicibacterium smegmatis MC2 155; assay: Inhibition of multidrug resistance efflux pump in Mycobacterium smegmatis MC2 155 ATCC 700084 assessed as EtBr accumulation at 31.5 mg/L measured every 3 mins interval for 45 mins by spectrofluorometric method; summary of the method: as §1
[15] = system: Mycolicibacterium smegmatis; assay: Antimicrobial activity against Mycobacterium smegmatis MC2 155 ATCC 700084 at 40 mg/L after 72 hrs by MTT assay in presence of EtBr; format: functional
[16] = system: Mycolicibacterium smegmatis; assay: Antimicrobial activity against Mycobacterium smegmatis MC2 155 ATCC 700084 at 80 mg/L after 72 hrs by MTT assay in presence of EtBr; format: functional
[17] = system: Mycolicibacterium smegmatis MC2 155; assay: Inhibition of multidrug resistance efflux pump in Mycobacterium smegmatis MC2 155 ATCC 700084 assessed as EtBr accumulation at 128 mg/L measured every 3 mins interval for 45 mins by fluorometric method; summary of the method: as §1

Row | Structure (SMILES) | MIC [4] [µg/mL] | Activity [5] | fold change (FC) [6] | fractional inhibitory concentration index (FICI) [7] | fold change (FC) [9] | fractional inhibitory concentration index (FICI) [10] | further results
1 | N#CC(C#N)=NNc1cccc(Cl)c1 [CARBONYL CYANIDE M-CHLOROPHENYLHYDRAZONE] | 25 (≈ 122 µM) |  |  |  |  |  | fold change (FC) [1]: 2; fractional inhibitory concentration index (FICI) [2]: 1.14; Activity [3]: Active
2 | O=C1/C(=C/c2cccc(F)c2)COc2cc(O)ccc21 | 250 (≈ 925 µM) | Active | 4 | 0.75 |  |  | 
3 | O=C1/C(=C/c2cccc(Br)c2)COc2cc(O)ccc21 | 500 (≈ 1510 µM) |  | 2 | 0.75 |  |  | 
4 | O=C1/C(=C/c2ccc(C(F)(F)F)cc2)COc2cc(O)ccc21 | 250 (≈ 781 µM) |  | 4 | 0.75 |  |  | 
5 | O=C1/C(=C/c2ccc(Br)cc2)COc2cc(O)ccc21 | 500 (≈ 1510 µM) |  | 2 | 0.75 |  |  | 
6 | COc1ccc(/C=C2\COc3cc(O)ccc3C2=O)cc1 [BONDUCELLIN] | 125 (≈ 443 µM) | Active |  |  | 8 | 0.62 | fractional inhibitory concentration index (FICI) [8]: 0.5; fold change (FC) [11]: 4
7 | C=CCOc1ccccc1/C=C1\COc2cc(O)ccc2C1=O | 500 (≈ 1620 µM) |  | 2 | 0.75 |  |  | 
8 | C=CCOc1ccc(/C=C2\COc3cc(O)ccc3C2=O)cc1 | 250 (≈ 811 µM) |  | 2 | 0.75 |  |  | 
9 | O=C1/C(=C/c2cccc(Cl)c2)COc2cc(O)ccc21 | 250 (≈ 872 µM) |  | 2 | 1 |  |  | 
10 | COc1ccc(/C=C2\COc3cc(O)cc(O)c3C2=O)cc1 |  |  |  |  | 2 |  | fold change (FC) [12]: 4
11 | O=C1/C(=C/c2ccccc2F)COc2cc(O)ccc21 | 125 (≈ 463 µM) | Active |  |  | 4 | 0.75 | Activity [13]: Active; Activity [14]: Active
12 | COc1ccc(/C=C2\COc3c(ccc(O)c3O)C2=O)cc1 [INTRICATINOL] | 125 (≈ 419 µM) |  |  |  | 2 | 1 | 
13 | C=CCOc1cccc(/C=C2\COc3cc(O)ccc3C2=O)c1 | 250 (≈ 811 µM) | Active | 8 | 0.62 | 4 | 0.5 | Activity [13]: Active; Activity [14]: Active
14 | O=C1/C(=C/c2ccc(O)cc2)COc2cc(O)ccc21 | 250 (≈ 932 µM) | Active | 16 | 0.56 | 8 | 0.37 | 
15 | O=C1/C(=C/c2ccccc2)COc2cc(O)ccc21 | 500 (≈ 1980 µM) | Active | 8 | 0.37 | 4 | 0.37 | 
16 | COc1ccc(/C=C2\COc3c(ccc(O)c3OC)C2=O)cc1 [E-8-METHOXYBONDUCELLIN] | 125 (≈ 400 µM) |  |  |  | 2 | 1 | 
17 | COc1ccc(CCN(C)CCCC(C#N)(c2ccc(OC)c(OC)c2)C(C)C)cc1OC (stereo not drawn) | 300 (≈ 660 µM) |  |  |  |  |  | fractional inhibitory concentration index (FICI) [15]: 0.63; fractional inhibitory concentration index (FICI) [16]: 0.552
18 | COc1ccccc1/C=C1\COc2cc(O)ccc2C1=O | 250 (≈ 886 µM) | Active | 4 | 0.75 |  |  | 
19 | O=C1/C(=C/c2ccccc2Br)COc2cc(O)ccc21 | 125 (≈ 377 µM) |  |  |  | 2 | 1 | 
20 | COc1cccc(/C=C2\COc3cc(O)ccc3C2=O)c1 | 500 (≈ 1770 µM) |  | 2 | 0.75 |  |  | 
21 | O=C1/C(=C/c2ccc(F)cc2)COc2cc(O)ccc21 | 250 (≈ 925 µM) | Active | 4 | 0.75 |  |  | 
22 | O=C1/C(=C/c2ccc(Cl)cc2)COc2cc(O)ccc21 | 250 (≈ 872 µM) | Active | 4 | 0.75 |  |  | 
23 | COC(=O)[C@H]1[C@H]2C[C@@H]3c4[nH]c5cc(OC)ccc5c4CCN3C[C@H]2C[C@@H](OC(=O)c2cc(OC)c(OC)c(OC)c2)[C@@H]1OC [RESERPINE] | 256 (≈ 421 µM) |  |  |  |  |  | Activity [17]: Active; fractional inhibitory concentration index (FICI) [15]: 0.4
24 | O=C1/C(=C/c2cccc(O)c2)COc2cc(O)ccc21 | 500 (≈ 1860 µM) | Active | 4 | 0.5 |  |  | 
25 | CC[n+]1c(-c2ccccc2)c2cc(N)ccc2c2ccc(N)cc21.[Br-] [HOMIDIUM BROMIDE] | 16 |  |  |  |  |  | 
26 | O=C1/C(=C/c2ccccc2Cl)COc2cc(O)ccc21 | 125 (≈ 436 µM) |  |  |  | 2 | 1 | 
